In ChEMBL document CHEMBL1142703, “Novel ligands for the chemokine receptor-3 (CCR3): a receptor-modeling study based on 5D-QSAR” (J Med Chem, 2005):

Molecular target: T1, C-C chemokine receptor type 3 (Homo sapiens, UniProt P51677)
T1 sequence (P51677 whole entry): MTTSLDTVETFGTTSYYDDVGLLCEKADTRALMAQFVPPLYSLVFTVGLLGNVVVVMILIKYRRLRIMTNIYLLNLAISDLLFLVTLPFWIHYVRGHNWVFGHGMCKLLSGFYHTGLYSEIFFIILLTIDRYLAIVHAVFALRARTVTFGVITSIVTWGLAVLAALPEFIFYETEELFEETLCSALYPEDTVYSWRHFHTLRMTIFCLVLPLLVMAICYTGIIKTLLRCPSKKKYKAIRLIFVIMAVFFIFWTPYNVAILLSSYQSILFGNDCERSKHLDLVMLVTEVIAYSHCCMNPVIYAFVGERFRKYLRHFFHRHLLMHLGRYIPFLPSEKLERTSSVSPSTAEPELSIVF
Assay: Inhibition of [125I]eotaxin-1 binding to human chemokine receptor (hCCR3-C1)
How it was run: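 K562 leukemia myelogenic blast cells transfected with human CCR3 (hCCR3-C1). Binding of the radioligand 125I-eotaxin-1 was measured in a scintillation proximity format. Controls: specific binding with no displacer added, and nonspecific binding with unlabeled eotaxin or test compound added. Bound radioactivity was counted by scintillation. Ki was obtained by iterative fitting of the data to a law-of-mass-action model.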

COc1ccc(C(CNC(=O)Nc2cc(Cl)cc(Cl)c2)N2CCN(C3CCCCC3)CC2)cc1 (stereo not given)
Ki: 830 nM

O=C(NCC(c1ccc(C(F)(F)F)cc1)N1CCN(C2CCCCC2)CC1)Nc1cc(Cl)cc(Cl)c1 (stereo not given)
Ki: 932 nM

CC(C)(C)c1ccc(CCNCC(c2ccc(C(F)(F)F)cc2)N2CCN(C3CCCCC3)CC2)cc1 (stereo not given)
Ki: 832 nM

CN(C)c1ccc(CCNCC(c2ccc(C(C)(C)C)cc2)N2CCN(C3CCCCC3)CC2)cc1 (stereo not given)
Ki: 312 nM

CN(C)c1ccc(C(CNC(=O)Nc2cc(Cl)cc(Cl)c2)N2CCN(C3CCCCC3)CC2)cc1 (stereo not given)
Ki: 987 nM

CC(C)(C)c1ccc(C(CNC(=O)Nc2ccc(F)cc2)N2CCN(C3CCCCC3)CC2)cc1 (stereo not given)
Ki: 1120 nM

CN1CCN(C(CNC(=O)Nc2cc(Cl)cc(Cl)c2)c2ccc(C(F)(F)F)cc2)CC1 (stereo not given)
Ki: 5180 nM

CN1CCN(C(CNC(=O)Nc2ccc(F)cc2)c2ccc(N(C)C)cc2)CC1 (stereo not given)
Ki: 7750 nM

COc1ccc(C(CNCCc2ccc(C(C)(C)C)cc2)N2CCN(C3CCCCC3)CC2)cc1 (stereo not given)
Ki: 629 nM

CN1CCN(C(CNC(=O)Nc2cc(Cl)cc(Cl)c2)c2ccc(N(C)C)cc2)CC1 (stereo not given)
Ki: 3810 nM

COc1ccccc1C(CNC(=O)Nc1ccc(F)cc1)N1CCN(C2CCCCC2)CC1 (stereo not given)
Ki: 5380 nM

COc1ccc(C(CNC(=O)Nc2ccc(F)cc2)N2CCN(C3CCCCC3)CC2)cc1 (stereo not given)
Ki: 1030 nM

O=C(Cc1cc(Cl)cc(Cl)c1)NCC(c1ccccc1)N1CCN(C2CCCCC2)CC1 (stereo not given)
Ki: 62500 nM

Cc1ccc(NC(=O)NCC(c2ccccc2)N2CCN(c3ccccc3)CC2)cc1 (stereo not given)
Ki: 8020 nM

Fc1ccc(CCNCC(c2ccc(C(F)(F)F)cc2)N2CCN(C3CCCCC3)CC2)cc1 (stereo not given)
Ki: 895 nM

Cc1ccc(NC(=O)NCC(c2ccc(C(F)(F)F)cc2)N2CCN(C3CCCCC3)CC2)cc1 (stereo not given)
Ki: 1070 nM

O=C(NCC(c1ccc(C(F)(F)F)cc1)N1CCN(C2CCCCC2)CC1)Nc1ccc(F)cc1 (stereo not given)
Ki: 1110 nM

COc1ccc(NC(=O)NCC(c2ccc(C(F)(F)F)cc2)N2CCN(c3ccccc3)CC2)cc1 (stereo not given)
Ki: 14800 nM

COc1ccccc1NC(=O)NCC(c1ccc(C(F)(F)F)cc1)N1CCN(C)CC1 (stereo not given)
Ki: 3350 nM

FC(F)(F)c1ccc(C(CNCCc2cc(Cl)cc(Cl)c2)N2CCN(C3CCCCC3)CC2)cc1 (stereo not given)
Ki: 129 nM

CN(C)c1ccc(CCNCC(c2ccc(C(F)(F)F)cc2)N2CCN(c3ccccc3)CC2)cc1 (stereo not given)
Ki: 605 nM

O=C(NCC(c1ccccc1)N1CCN(c2ccccc2)CC1)Nc1ccc(F)cc1 (stereo not given)
Ki: 5550 nM

COc1ccc(CCNCC(c2ccc(C(C)(C)C)cc2)N2CCN(c3ccccc3)CC2)cc1 (stereo not given)
Ki: 768 nM

CN(C)c1ccc(CCNCC(c2ccccc2)N2CCN(c3ccccc3)CC2)cc1 (stereo not given)
Ki: 1770 nM

Cc1ccc(NC(=O)NCC(c2ccc(C(F)(F)F)cc2)N2CCN(C)CC2)cc1 (stereo not given)
Ki: 10700 nM

COc1ccc(C(CNCCc2ccc(C)cc2)N2CCN(C3CCCCC3)CC2)cc1 (stereo not given)
Ki: 914 nM

COc1ccc(NC(=O)NCC(c2ccc(C(F)(F)F)cc2)N2CCN(C3CCCCC3)CC2)cc1 (stereo not given)
Ki: 1710 nM

COc1ccc(C(CNC(=O)Cc2ccccc2)N2CCN(c3ccccc3)CC2)cc1 (stereo not given)
Ki: 40200 nM

COc1ccc(NC(=O)NCC(c2ccc(C(C)(C)C)cc2)N2CCN(C3CCCCC3)CC2)cc1 (stereo not given)
Ki: 1980 nM

Cc1ccc(CCNCC(c2ccc(C(F)(F)F)cc2)N2CCN(C3CCCCC3)CC2)cc1 (stereo not given)
Ki: 545 nM

COc1ccccc1CCNCC(c1ccc(C(F)(F)F)cc1)N1CCN(C2CCCCC2)CC1 (stereo not given)
Ki: 118 nM

COc1ccc(NC(=O)NCC(c2ccccc2OC)N2CCN(C3CCCCC3)CC2)cc1 (stereo not given)
Ki: 10500 nM

CC(C)CC(CNC(=O)Nc1ccc(Cl)cc1)N1CCN(C2CCCCC2)CC1 (stereo not given)
Ki: 429 nM

O=C(NCC(c1ccccc1)N1CCN(C2CCCCC2)CC1)Nc1cc(Cl)cc(Cl)c1 (stereo not given)
Ki: 1250 nM

CC(C)(C)c1ccc(C(CNCCc2cc(Cl)cc(Cl)c2)N2CCN(C3CCCCC3)CC2)cc1 (stereo not given)
Ki: 224 nM

CC(C)(C)c1ccc(CCNCC(c2ccc(C(C)(C)C)cc2)N2CCN(C3CCCCC3)CC2)cc1 (stereo not given)
Ki: 349 nM

CN(C)c1ccc(CCNCC(c2ccc(C(F)(F)F)cc2)N2CCN(C3CCCCC3)CC2)cc1 (stereo not given)
Ki: 1080 nM

CN(C)c1ccc(C(CNCCc2ccc(C(F)(F)F)cc2)N2CCN(c3ccccc3)CC2)cc1 (stereo not given)
Ki: 1670 nM

COc1ccc(C(CNC(=O)Nc2ccc(C(C)(C)C)cc2)N2CCN(C3CCCCC3)CC2)cc1 (stereo not given)
Ki: 910 nM

O=C(NCC(c1ccc(C(F)(F)F)cc1)N1CCN(C2CCCCC2)CC1)Nc1ccc(C(F)(F)F)cc1 (stereo not given)
Ki: 1310 nM

O=C(NCC(c1ccccc1)N1CCN(C2CCCCC2)CC1)Nc1ccc(F)cc1 (stereo not given)
Ki: 6360 nM

FC(F)(F)c1ccc(CCNCC(c2ccccc2)N2CCN(C3CCCCC3)CC2)cc1 (stereo not given)
Ki: 1310 nM

COc1ccccc1C(CNC(=O)Nc1cc(Cl)cc(Cl)c1)N1CCN(C2CCCCC2)CC1 (stereo not given)
Ki: 897 nM

Cc1ccc(CC(=O)NCC(c2ccccc2)N2CCN(c3ccccc3)CC2)cc1 (stereo not given)
Ki: 26900 nM

Cc1ccc(NC(=O)NCC(c2ccccc2)N2CCN(C3CCCCC3)CC2)cc1 (stereo not given)
Ki: 5390 nM

FC(F)(F)c1ccc(C(CNCCc2ccccc2)N2CCN(C3CCCCC3)CC2)cc1 (stereo not given)
Ki: 484 nM

COc1ccc(CCNCC(c2ccc(C(C)(C)C)cc2)N2CCN(C3CCCCC3)CC2)cc1 (stereo not given)
Ki: 346 nM

COc1ccc(C(CNCCc2cc(C)cc(C)c2)N2CCN(C3CCCCC3)CC2)cc1 (stereo not given)
Ki: 50 nM

Cc1ccc(CCNCC(c2ccc(N(C)C)cc2)N2CCN(c3ccccc3)CC2)cc1 (stereo not given)
Ki: 435 nM

O=C(NCC(c1ccccc1)N1CCN(C2CCCCC2)CC1)Nc1ccc(C(F)(F)F)cc1 (stereo not given)
Ki: 1460 nM

Fc1ccc(CCNCC(c2ccc(C(F)(F)F)cc2)N2CCN(c3ccccc3)CC2)cc1 (stereo not given)
Ki: 1200 nM

COc1ccccc1CC(=O)NCC(c1ccccc1OC)N1CCN(c2ccccc2)CC1 (stereo not given)
Ki: 6000 nM

CC(C)(C)c1ccc(C(CNC(=O)Cc2ccc(C(F)(F)F)cc2)N2CCN(C3CCCCC3)CC2)cc1 (stereo not given)
Ki: 10300 nM

Cc1cc(C)cc(CCNCC(c2ccc(-c3ccccc3)cc2)N2CCN(C3CCCCC3)CC2)c1 (stereo not given)
Ki: 517 nM

CN1CCN(C(CNCCc2ccccc2)c2ccccc2)CC1 (stereo not given)
Ki: 21800 nM

COc1ccc(C(CNCCc2ccc(F)cc2)N2CCN(C)CC2)cc1 (stereo not given)
Ki: 11700 nM

Cc1cc(C)cc(NC(=O)NCC(CC(C)C)N2CCN(c3ccc(Cl)c(Cl)c3)CC2)c1 (stereo not given)
Ki: 313 nM

Cc1cc(C)cc(NC(=O)NCC(c2ccc(-c3ccccc3)cc2)N2CCN(C3CCCCC3)CC2)c1 (stereo not given)
Ki: 326 nM

O=C(NCC(c1ccc(C(F)(F)F)cc1)N1CCN(C2CCCCC2)CC1)Nc1ccccc1 (stereo not given)
Ki: 479 nM

CC(C)(C)c1ccc(C(CNCCc2ccc(C(F)(F)F)cc2)N2CCN(C3CCCCC3)CC2)cc1 (stereo not given)
Ki: 231 nM

CN(C)c1ccc(NC(=O)NCC(c2ccc(C(C)(C)C)cc2)N2CCN(C3CCCCC3)CC2)cc1 (stereo not given)
Ki: 1720 nM

COc1ccc(C(CNCCc2ccc(C)cc2)N2CCN(c3ccccc3)CC2)cc1 (stereo not given)
Ki: 597 nM

CC(C)(C)c1ccc(C(CNC(=O)Nc2ccccc2)N2CCN(C3CCCCC3)CC2)cc1 (stereo not given)
Ki: 1130 nM

CC(C)(C)c1ccc(C(CNC(=O)Cc2ccccc2)N2CCN(c3ccccc3)CC2)cc1 (stereo not given)
Ki: 11200 nM

COc1ccccc1CCNCC(c1ccc(C(C)(C)C)cc1)N1CCN(C2CCCCC2)CC1 (stereo not given)
Ki: 216 nM

CN1CCN(C(CNCCc2ccc(C(F)(F)F)cc2)c2ccccc2)CC1 (stereo not given)
Ki: 8970 nM

Cc1ccc(NC(=O)NCC(CC(C)C)N2CCN(c3ccc(Cl)c(Cl)c3)CC2)cc1 (stereo not given)
Ki: 179 nM

COc1ccc(NC(=O)NCC(c2ccccc2)N2CCN(C3CCCCC3)CC2)cc1 (stereo not given)
Ki: 9830 nM

Cc1ccc(NC(=O)NCC(c2ccc(-c3ccccc3)cc2)N2CCN(C3CCCCC3)CC2)cc1 (stereo not given)
Ki: 316 nM

COc1ccccc1CCNCC(c1ccc(C(C)(C)C)cc1)N1CCN(c2ccccc2)CC1 (stereo not given)
Ki: 488 nM

COc1ccc(C(CNCCc2cc(Cl)cc(Cl)c2)N2CCN(C3CCCCC3)CC2)cc1 (stereo not given)
Ki: 62 nM

COc1ccc(C(CNCCc2ccc(C(F)(F)F)cc2)N2CCN(C3CCCCC3)CC2)cc1 (stereo not given)
Ki: 929 nM

COc1ccccc1CCNCC(c1ccccc1OC)N1CCN(c2ccccc2)CC1 (stereo not given)
Ki: 1580 nM

COc1ccccc1C(CNCCc1cc(Cl)cc(Cl)c1)N1CCN(C2CCCCC2)CC1 (stereo not given)
Ki: 344 nM

CN1CCN(C(CNCCc2ccccc2)c2ccc(C(F)(F)F)cc2)CC1 (stereo not given)
Ki: 4730 nM

Clc1cc(Cl)cc(CCNCC(c2ccccc2)N2CCN(C3CCCCC3)CC2)c1 (stereo not given)
Ki: 80 nM

CC(C)(C)c1ccc(NC(=O)NCC(c2ccc(C(C)(C)C)cc2)N2CCN(C3CCCCC3)CC2)cc1 (stereo not given)
Ki: 2050 nM

CC(C)(C)c1ccc(C(CNCCc2ccccc2)N2CCN(C3CCCCC3)CC2)cc1 (stereo not given)
Ki: 350 nM

COc1ccc(CCNCC(c2ccc(C(F)(F)F)cc2)N2CCN(C3CCCCC3)CC2)cc1 (stereo not given)
Ki: 477 nM

COc1ccc(C(CNC(=O)Nc2ccc(C(F)(F)F)cc2)N2CCN(C3CCCCC3)CC2)cc1 (stereo not given)
Ki: 1530 nM

COc1ccccc1C(CNC(=O)Nc1ccc(C)cc1)N1CCN(c2ccccc2)CC1 (stereo not given)
Ki: 3540 nM

CN(C)c1ccc(C(CNC(=O)Cc2ccc(C(F)(F)F)cc2)N2CCN(c3ccccc3)CC2)cc1 (stereo not given)
Ki: 34900 nM

COc1ccc(C(CNCCc2ccccc2)N2CCN(C3CCCCC3)CC2)cc1 (stereo not given)
Ki: 1040 nM

COc1ccccc1CC(=O)NCC(c1ccc(C(C)(C)C)cc1)N1CCN(c2ccccc2)CC1 (stereo not given)
Ki: 8850 nM

FC(F)(F)c1ccc(CCNCC(c2ccc(C(F)(F)F)cc2)N2CCN(C3CCCCC3)CC2)cc1 (stereo not given)
Ki: 782 nM

CC(C)(C)c1ccc(C(CNC(=O)Nc2ccc(C(F)(F)F)cc2)N2CCN(C3CCCCC3)CC2)cc1 (stereo not given)
Ki: 972 nM

COc1ccccc1NC(=O)NCC(c1ccc(C(F)(F)F)cc1)N1CCN(C2CCCCC2)CC1 (stereo not given)
Ki: 3650 nM

CC(C)CC(CNC(=O)Nc1cc(Cl)cc(Cl)c1)N1CCN(C2CCCCC2)CC1 (stereo not given)
Ki: 296 nM

COc1ccc(CCNCC(c2ccc(C(F)(F)F)cc2)N2CCN(c3ccccc3)CC2)cc1 (stereo not given)
Ki: 393 nM

COc1ccc(C(CNC(=O)Nc2ccc(C)cc2)N2CCN(C3CCCCC3)CC2)cc1 (stereo not given)
Ki: 2250 nM
